# Published values of several laboratories.
# Target: Tyrosine-protein kinase Blk (BLK, Homo sapiens, UniProt P51451)
SMILES,effect on,mode,method,tested at,endpoint,value
COc1cc(Cl)c(C(=O)N[C@@H](CN[C@H]2CC[C@@H](N)CC2)Cc2ccc(C#N)cc2)cc1-c1ccc(CN[C@H](C)c2ccc(C)cc2)o1,enzyme activity,inhibitor,,1 µM,remaining activity,80%
CNC(=O)c1cc2c(Oc3ccc(NC(=O)C4(C(=O)Nc5ccc(F)cc5)CC4)cc3)ccnc2cc1OC,enzyme activity,inhibitor,radiometric,1 µM,inhibition,94%
CN(C(=O)c1ccccc1)c1cc(N(C)c2ccc3c(c2)CCc2ccc(C(=O)NCCN4CCOCC4)cc2C3=O)ccc1F,cell-free assay,,competition with immobilised ligand,1 µM,remaining binding,100%
COc1cc2ncnc(Nc3ccc(Oc4ccccc4)c(C)c3C)c2cc1OC,enzyme activity,inhibitor,,1 µM,inhibition,71%
O=C1Nc2ccc(Cl)cc2C1=Cc1cc(Cl)c(O)c(Cl)c1,cell-free assay,,,0.5 µM,remaining signal,102%
Cc1ccc(C(=O)NCc2ccsc2)cc1C#Cc1cn(C(C)C)c2ncnc(N)c12,enzyme activity,inhibitor,,1 µM,activity vs control,4%
Nc1nc(Nc2ccc(S(N)(=O)=O)cc2)nn1C(=O)c1c(F)cccc1F,cell-free assay,,,0.5 µM,remaining signal,90.1%
CC(C)(C)c1nc2c(s1)c1nc(N)ncc1c1ccc(NS(=O)(=O)c3c(F)cccc3F)c(F)c12,enzyme activity,inhibitor,radiometric,1 µM,remaining activity,52%
CCN(CC)c1ccc(C2=NNC(=O)CC2C)cc1[N+](=O)[O-] (stereo not drawn),enzyme activity,inhibitor,,10 µM,remaining activity,110%
N#Cc1ccc(Nc2ccc3[nH]c(=O)[nH]c3c2)c(Cl)c1,cell-free assay,,competition with immobilised ligand,1 µM,remaining binding,97%
C=CC(=O)Nc1cc(Nc2nccc(Nc3cc(Cl)c(F)cc3C(C)(C)O)n2)c(OC)cc1N1CC[C@@H](N(C)C)C1,enzyme activity,inhibitor,,1 µM,inhibition,90%
Cc1cnc(NC2CCOCC2)nc1-n1cnc(C(=O)NC(CN)c2cc(F)cc(Cl)c2)c1 (stereo not drawn),enzyme activity,inhibitor,radiometric,1 µM,remaining activity,112%
CCOCCn1cc(C(=O)Nc2ccc(-n3nc(-c4cccnc4)cc3C(F)(F)F)cn2)ccc1=O,cell-free assay,,competition with immobilised ligand,1 µM,remaining binding,89%
O=C(Nc1cnn(-c2csc(C(=O)NC3COC3)c2)c1)Nc1ccccc1Cl,enzyme activity,inhibitor,,5 µM,remaining activity,79.2%
CC(C)CC(=O)N1CCc2nc(-c3ccc(Br)cc3)nc(N(C)Cc3ccccc3)c2C1,cell-free assay,,competition with immobilised ligand,0.1 µM,remaining binding,84%
O=C1NC(=O)c2cc(Nc3ccc(F)cc3)c(Nc3ccc(F)cc3)cc21,cell-free assay,,,0.5 µM,remaining signal,94.3%
CCC(=O)N[C@@H]1CC[C@H](C(=O)N(C)c2ccc(-c3nc4ccccc4o3)cc2)C1,cell-free assay,,competition with immobilised ligand,1 µM,remaining binding,100%
Nc1ncnc2occ(-c3ccc(NC(=O)Nc4cc(C(F)(F)F)ccc4F)cc3)c12,cell-free assay,,,20 µM,remaining signal,0.45%
